Data published in ChEMBL document CHEMBL4251658, “Cytotoxic and Noncytotoxic Metabolites from Teratosphaeria sp. FL2137, a Fungus Associated with Pinus clausa” (J Nat Prod, 2018).
pIC50: −log10 of the molar value.

Experiments:
Format in all cases: functional, cell-based
NCI-H460 = assay: Cytotoxicity against human NCI-H460 cells by resazurin dye based Alamar blue assay
How it was run: (§1)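 Resazurin-based colorimetric (Alamar Blue) read-out of in vitro cytotoxicity in human cancer lines: NCI-H460 non-small-cell lung, SF-268 CNS glioma, MCF-7 breast, PC-3M metastatic prostate adenocarcinoma, MDA-MB-231 breast adenocarcinoma. Doxorubicin served as positive control and DMSO as negative control. Run in triplicate. Compounds tested up to 5.0 μM; IC50 values derived.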

SF-268 = assay: Cytotoxicity against human SF268 cells by resazurin dye based Alamar blue assay; how it was run: as §1
MCF7 = assay: Cytotoxicity against human MCF7 cells by resazurin dye based Alamar blue assay; how it was run: as §1
PC-3M = assay: Cytotoxicity against human PC3M cells by resazurin dye based Alamar blue assay; how it was run: as §1
MDA-MB-231 = assay: Cytotoxicity against human MDA-MB-231 cells by resazurin dye based Alamar blue assay; how it was run: as §1

Compound | pIC50 (NCI-H460) | pIC50 (SF-268) | pIC50 (MCF7) | pIC50 (PC-3M) | pIC50 (MDA-MB-231)
COc1cc(O)c2c(c1)C(=O)C(C)=CC2=O | < 5.30 | < 5.30 | 5.51 | 5.31 | 5.92
COc1cccc2c1C(=O)c1c(O)c3c(c(O)c1C2=O)C[C@@](O)(C(=O)CO)C[C@@H]3O[C@H]1C[C@H](N)[C@H](O)[C@H](C)O1 [DOXORUBICIN] | 6.40 | – | – | 6.70 | 6.22
COc1cc(O)c2c(c1)C(=O)c1cocc1C2=O [MONOSPORASCONE] | < 5.30 | < 5.30 | < 5.30 | < 5.30 | 5.42
